Calb FLC: C. albicans growth modulation with fluconazole. C. albicans CaCi-2 (fluconazole-resistant clinical isolate) + fluconazole, Alamar Blue growth, 48 h. AID 1979. growth inhibition, % (no concentration beside the values). 300,000 compounds, 0.57% hits;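 active = growth inhibition above about 58% in most replicates, limit read from the data, passing the limit was not always enough; inconclusive = exactly half the replicates above a set limit; inactive = most replicates below a set limit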;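 note: all wells also contain fluconazole at 8 µg/ml as a sub-toxic cotreatment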
Insulin prom up: MIN6 insulin promoter up-regulation. MIN6 insulin promoter-GFP reporter, high-content imaging; active compounds read high. z-score at 5 µM. 190,000 compounds, 0.3% hits;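 active = z-score above 3 at 5 µM with at least 500 cells counted in the well; inconclusive = wells under 500 cells, flagged as cytotoxic or low count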
beta cell repl: MIN6 beta-cell proliferation induction; MIN6 cells proliferation, ATPlite luminescence, 48 h; cells starved in 0.2% serum; 100% = growth in 10% serum; proliferation, % at 10 µM; 330,000 compounds, 0.29% hits;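 active = compounds whose signal lies at least 3.5 SD above the mean of all wells on their plate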
m5-HT2A agonist: mouse HTR2A agonism via beta-arrestin recruitment; P35363; CHO-K1 mHTR2A beta-arrestin complementation, luminescence; percent of 30 µM serotonin response; activation, % at 7.6 µM; 360,000 compounds, 0.66% hits; AID 624169;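 active = activation above a run cutoff, the mean activation of all tested compounds plus 3 SD, cut at about 14% in these data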
Target sequence (P35363 whole entry, looked up): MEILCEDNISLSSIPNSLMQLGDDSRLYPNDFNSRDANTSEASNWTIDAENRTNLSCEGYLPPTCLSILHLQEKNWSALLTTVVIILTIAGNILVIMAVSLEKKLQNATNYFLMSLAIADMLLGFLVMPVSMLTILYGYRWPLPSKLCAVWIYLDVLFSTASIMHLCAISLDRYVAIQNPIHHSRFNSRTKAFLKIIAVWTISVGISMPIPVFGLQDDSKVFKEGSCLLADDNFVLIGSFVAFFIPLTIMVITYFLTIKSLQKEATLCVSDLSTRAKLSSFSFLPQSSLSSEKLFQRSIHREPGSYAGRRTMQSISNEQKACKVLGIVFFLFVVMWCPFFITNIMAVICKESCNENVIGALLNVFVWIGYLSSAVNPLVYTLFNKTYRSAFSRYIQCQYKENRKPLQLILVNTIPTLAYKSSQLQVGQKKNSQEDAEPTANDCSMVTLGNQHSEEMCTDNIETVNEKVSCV
SR-BI HDL uptake: mouse SR-BI HDL lipid transfer inhibition | Q61009 | ldlA[mSR-BI] CHO cells, DiI-HDL uptake fluorescence, 3 h | inhibition, % at 12.5 µM | 320,000 compounds, 0.96% hits;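 active = mean replicate inhibition of at least 70% and a set share of replicates each scoring 70 or more; inconclusive = meets just one of the two criteria; inactive = fails both criteria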
SR-BI uptake up: activators of SR-BI mediated HDL lipid uptake; CHO ldlA[mSR-BI] cells, DiI-HDL uptake fluorescence, 3 h; 100 = double the neutral-control signal; activation, % at 12.5 µM; 320,000 compounds, 0.096% hits;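 active = mean replicate activation of at least 60% and every replicate at or above 60%; inconclusive = mean or all-replicate condition met, but not both; inactive = mean below 60% and not all replicates reaching 60%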
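System: LDL receptor-deficient CHO ldlA cells overexpressing murine SR-BI | Timing: 3 h uptake period with compound, 37 °C | Medium: HEPES-buffered (25 mM, pH 7.4) F12 plus 0.5% BSA | Dosing: Single-point compound dose | Signal: Bottom-read fluorescence, 550/595 nm | Read-out: Retained DiI signal reflecting DiI-HDL uptake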
Each line names hits and unclear results; the compound was inactive in the other large screens; ! = a repeat was not active. Most compounds without a hit are left out; they make up all but 2.4% or so of the library.

COc1cccc(C(=O)Oc2c(CN3CCOCC3)cc(Cl)c3cccnc23)c1	Calb FLC 104
CC(C)n1cc(CN2CCC(C(=O)Nc3ccc(Oc4ccccc4F)cc3)CC2)cn1	none (no result: Insulin prom up)
O=C(Oc1c(CN2CCOCC2)cc(Cl)c2cccnc12)c1ccc(F)cc1	Calb FLC 96
CC(C)C(=O)NC(c1ccco1)c1ccc2cccnc2c1O (configuration not stated)	Calb FLC 98
COc1cc(/C=N/NC(=O)c2cccc(NC(=O)c3ccccc3C)c2)ccc1O	none (no result: Insulin prom up, SR-BI HDL uptake, SR-BI uptake up)
O=C(c1cccs1)N1CCc2c([nH]c3ccccc23)C1c1ccccn1 (configuration not stated)	none
COc1cccc(CC(=O)Nc2ccccc2C(=O)N2CCOCC2)c1	SR-BI uptake up 71.3
O=S(=O)(NC1CCCC1)c1ccc(F)cc1F	none (no result: Calb FLC, Insulin prom up, beta cell repl, SR-BI HDL uptake, SR-BI uptake up)
CC(C)(C)NC(=O)NC(=O)CSc1ccc(S(=O)(=O)N2CCCCC2)cn1	none (no result: Calb FLC, Insulin prom up)
COc1ccc2oc(=N)c(C(=O)Nc3ccccc3Cl)cc2c1	SR-BI HDL uptake 72 (no result: Insulin prom up)
O=C(NNC(=O)c1ccc(O)cc1O)c1ccc(Cl)cc1	none
Cc1cc(C(=O)NNC(=O)c2sccc2C)c(C)o1	none (no result: Insulin prom up)
COc1ccc(NC(=S)N2CCN(C(=O)c3ccco3)CC2)cc1	none (no result: Insulin prom up, SR-BI HDL uptake, SR-BI uptake up)
Cc1cc(N/N=C/c2c(O)ccc3ccccc23)nc(-c2ccccc2O)n1	Calb FLC 82, SR-BI HDL uptake 91
O=S(=O)(Nc1cccc2ncccc12)c1cccs1	Calb FLC 95
CN(CC(=O)Nc1ccc(F)cc1)CC(=O)N1CCCC1	none (no result: Calb FLC, Insulin prom up)
CCCNC(=O)Cn1c(=O)/c(=C/c2ccc(-c3ccc([N+](=O)[O-])cc3)o2)s/c1=C\C(=O)C(C)(C)C	none (no result: Calb FLC, Insulin prom up, beta cell repl)
Cc1cc(-c2ccc(N=Nc3c(S(=O)(=O)O)cc4cc(S(=O)(=O)O)cc(N)c4c3O)c(C)c2)ccc1N=Nc1c(S(=O)(=O)O)cc2cc(S(=O)(=O)O)cc(N)c2c1O	none (no result: Calb FLC, Insulin prom up, m5-HT2A agonist, SR-BI HDL uptake, SR-BI uptake up)
CCN(CC)C(=O)C1CCCN(c2ccccc2[N+](=O)[O-])C1 (configuration not stated)	SR-BI HDL uptake 79
NC(=S)NN=C1CCCCCCCCCC1	SR-BI HDL uptake 76 (no result: Calb FLC, Insulin prom up, beta cell repl)
Cc1cc(C)c2sc(NNC(=O)c3ccc(S(=O)(=O)N4CCc5ccccc5C4)cc3)nc2c1	Insulin prom up inconclusive, SR-BI HDL uptake 146
COc1ccc(OCC(=O)Nc2ccc3c(c2)nc(CCNC(C)=O)n3C)cc1	none (no result: Insulin prom up)
Cc1cccc(NC(=S)NNC(=O)c2csc(C(C)C)c2)c1	Calb FLC 92 (no result: Insulin prom up)
CCn1c2ccc(F)cc2c2nnc(SCCN3CCCCC3)nc21	none (no result: Insulin prom up)
N#Cc1ccc(-c2cccnc2)nc1SCC(=O)Nc1sc2c(c1C#N)CCC2	SR-BI HDL uptake 76
COCCNC(=O)[C@H]1N2C(=O)c3ccccc3C2SC1(C)C (some centres not stated)	none (no result: Insulin prom up)
COc1ccc(-n2nc(C(=O)NCC(=O)N3CCN(c4ccc(F)cc4)CC3)c3ccccc3c2=O)c(OC)c1	Calb FLC 99 (no result: Insulin prom up)
CC(C)(C)OC(=O)NCCCC[C@H](NC(=O)c1[nH]cnc1C(=O)N[C@@H](Cc1ccccc1)C(=O)OC(C)(C)C)C(=O)OC(C)(C)C	SR-BI uptake up 64
COc1ccc(OCC(=O)Nc2ccc3c(c2)nc(CCN2CCN(c4ccccn4)CC2)n3C)cc1	none (no result: Calb FLC, Insulin prom up, beta cell repl, SR-BI HDL uptake, SR-BI uptake up)
Nc1nsc2ccccc12	Calb FLC 87
Cc1cccc(-n2nc(C(=O)c3ccco3)cc(-c3nc4ccccc4[nH]3)c2=N)c1	Calb FLC 97
CCOC(=O)CNc1nc(Cl)nc(Nc2ccc(C)cc2)n1	none (no result: SR-BI HDL uptake, SR-BI uptake up)
O=[N+]([O-])c1cc(F)cc(F)c1Nc1cc(F)cc(F)c1	none (no result: Calb FLC, Insulin prom up, beta cell repl)
CCn1c(Cn2nnc(-c3ccccc3)n2)nnc1SCC(=O)Nc1cccc(C(C)=O)c1	none
S=c1[nH]nc(C2CCCCC2)n1/N=C/c1ccc(Br)cc1	none (no result: Insulin prom up)

Screening results (PubChem BioAssay)
